Assay outcomes from PubChem.
UPR CHOP act: activators of apoptotic CHOP UPR arm, primary screen, cell-based, CHO-CHOP luciferase reporter, luminescence, uHTS. UPR activation; percent of tunicamycin response over DMSO baseline. activation, % at 10 µM. hit rate 0.34% among 330,000. AID 449763, 2010;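 active = at 10 µM dose, activation of 40% or more, normalized to positive control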;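 note: 100% = tunicamycin at 10 µg/mL and 0% = DMSO alone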
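Evaluation: % reporter activation, DMSO baseline versus tunicamycin full activation; System: CHO-CHOP luciferase reporter cell line; Input: 500 cells/well; Incubation: 6 h compound treatment, 37 °C; Measured by: Steady-Glo luciferase luminescence; Dosing: one dose, 10 µM in 0.5% DMSO; Buffer or medium: F12 medium, 10% FBS; Benchmarks: positive tunicamycin 10 µg/mL, negative DMSO alone.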
tim10-1 inh: growth inhibitors of tim10-1 mutant yeast, primary screen, luminescence, uHTS | S. cerevisiae tim10-1 ts strain growth, BacTiter-Glo, 24 h | inhibition, % at 20 µM | hit rate 2.2% among 330,000;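 active = inhibition of at least 40%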;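 note: mutant grown at 25 °C; 0% = DMSO wells with yeast and 100% = wells holding no yeast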
UPR XBP1 act: activators of adaptive XBP1 UPR arm, primary screen, cell-based, CHO-XBP1 luciferase reporter, luminescence, uHTS; IRE1-XBP1 UPR activation; percent of tunicamycin response, DMSO as zero; activation, % at 20 µM; hit rate 0.33% among 330,000; AID 463104, 2010;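 active = versus positive control, 20 µM dose yields 30% or more activation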;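 note: 100% = tunicamycin at 10 µg/mL and 0% = DMSO only wells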
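Material: CHO-XBP1 cells stably carrying IRE1-XBP1-driven luciferase reporter / Amount: 1000 cells per well / Compound: 20 µM, 1% DMSO / Times: 6 h treatment, 37 °C / Detection: luciferase luminescence / Measure: % activation of reporter signal versus tunicamycin and DMSO controls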
tim23-1 inh: growth inhibitors of tim23-1 mutant yeast, primary screen, luminescence, uHTS | S. cerevisiae tim23-1 growth, BacTiter-Glo luminescence, 24 h | inhibition, % at 20 µM | hit rate 1.3% among 330,000 | AID 463212, 2010;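 active = growth inhibition of the mutant yeast at or above 50%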;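 note: temperature-sensitive mutant grown at 25 °C; plate controls were DMSO-treated mutant yeast for no effect and medium wells lacking yeast for full effect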
TIM10 inh: growth inhibitors of isogenic TIM10 control yeast, primary screen, counter-screen for tim10-1 yeast inhibitor project, luminescence, uHTS; S. cerevisiae TIM10 strain growth, BacTiter-Glo luminescence, 24 h; inhibition, % at 10 µM; hit rate 1.4% among 330,000; AID 463195, 2010;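 active = inhibition of 40% or more at the single tested concentration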;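 note: wild-type TIM10 isogenic control strain grown at permissive 25 °C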
UPR XBP1 confirm: IRE1-XBP1 UPR arm activators, confirmation, cell-based, CHO-XBP1 luciferase reporter, luminescence, single concentration; activation, % at 20 µM; hit rate 63% among 1,000; shares compounds with UPR XBP1 act; AID 485299, 2010;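 active = reporter signal at least 30% of the positive control's activation in two or more of four replicate wells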;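 note: plate controls were DMSO negative control for no effect and tunicamycin 10 µg/mL positive control for full effect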
Starred values were filed as active, the others as inactive; . = no result given. Compounds with a hit are over-represented: about 3.9% of the library has one in this group of screens.

SMILES	UPR CHOP act	tim10-1 inh	UPR XBP1 act	tim23-1 inh	TIM10 inh	UPR XBP1 confirm
CC1(C)CC(=O)C(C=Nc2ccc3cn[nH]c3c2)=C(O)C1	15	27	30*	28	14	10
COc1cc(C)c(CN2CCC(n3nccc3NC(=O)C3CC3)CC2)cc1C	1	8	0	6	6	.
CCCCCCOc1ccc(/C(C)=N/NC2=NCCN2)cc1[N+](=O)[O-]	8	-24	32*	-183	5	16
CNC(=O)c1ccc(-n2nc(C)cc2-c2ccccc2)cc1	2	19	44*	22	16	0
COCCN(CC1CCCN(C2Cc3ccccc3C2)C1)C(=O)CCC(N)=O (configuration not stated)	-1	1	-5	-5	-9	.
COc1cccc(CN(C)C(=O)c2[nH]c(C)c(C(C)=O)c2C)c1OC	-1	3	1	6	-21	.
O=C(NC1=C(Nc2ccc(Cl)cc2)C(=O)c2ccccc2C1=O)c1ccccc1	5	9	-2	10	21	.
CC(C)n1cnnc1SCC(=O)Nc1cccnc1Cl	-1	-8	-2	-9	2	.
CCc1ccc2[nH]c3nc(SCC(=O)NNC(=O)c4ccc(C(C)(C)C)cc4)nnc3c2c1	2	14	60*	-10	-5	42*
Cc1cc(C)n(-c2ccc(NC(=O)C3CCCCN3Cc3cccc4c3OCO4)cc2)n1 (configuration not stated)	-1	18	-4	26	15	.
NS(=O)(=O)c1ccc(NC(=O)COC(=O)c2cn(-c3ccccc3)nc2-c2ccc(F)cc2)cc1	3	6	68*	7	0	89*
O=C(Nc1ccc2oc(-c3ccccc3Cl)nc2c1)c1cncc(Br)c1	4	15	32*	2	0	80*
CCOc1ccc(-n2c(SCC(=O)Nc3nccs3)nc3c(c2=O)SCC3)cc1	12	-2	75*	4	-9	9
NS(=O)(=O)c1ccc(CCNC(=O)CCNS(=O)(=O)c2ccccc2C(F)(F)F)cc1	-1	5	-1	5	-4	.
COc1ccc2cc3c(N)nn(C(=O)C4CCC(C(C)(C)C)CC4)c3nc2c1 (configuration not stated)	-3	-23	111*	18	-4	37*
O=C(COc1cc2oc(=O)c3c(c2cc1Cl)CCC3)NCc1ccncc1	1	20	-2	10	6	.
CCCCC(=O)Nc1nc2c(s1)COc1ccccc1-2	6	10	-1	41	20	.
CCOC(=O)c1nnn2c1nc(Nc1cccc(C(F)(F)F)c1)c1ccccc12	30	6	70*	5	12	41*
N#CCCn1cc(/C=N/O)c(-c2ccc(Cl)cc2)n1	-2	10	109*	14	-1	-2
Cc1ccc(NC(=O)Cn2c(/C=C/c3ccccc3)nc3ccccc32)cc1C	27	37	51*	4	5	35*
CC(C)N(C(=O)[C@H]1C[C@H](CC(=O)NCC23CC4CC(CC(C4)C2)C3)C(=O)N2CCc3c([nH]c4ccc(Cl)cc34)[C@]12C)C(C)C	9	23	39*	38	10	50*
COc1ccccc1C(=O)Nc1nnc(S(=O)(=O)N(C)Cc2ccccc2)s1	2	11	-5	17	23	.
C#CCOc1ccc(Cl)cc1/C=N/O	0	13	2	13	-2	.
Cc1nc2sc(C(=O)Nc3ccccc3)c(N)c2c(C)c1[N+](=O)[O-]	39	-16	91*	-11	-8	19
COc1ccc2c(c1)c1nnc(SCC(=O)N3C(C)CCCC3C)nc1n2C (configuration not stated)	4	33	1	19	21	.
SMILES	UPR CHOP act	tim10-1 inh	UPR XBP1 act	tim23-1 inh	TIM10 inh	UPR XBP1 confirm
Cc1cc2nc(CCN3CCOCC3)n(S(=O)(=O)c3ccc(C(C)(C)C)cc3)c2cc1C	15	17	32*	30	13	0
O=C(CN(Cc1ccccc1)C(=O)CCC(=O)Nc1nccs1)NCC1CCCO1 (configuration not stated)	-2	-23	-2	-4	14	.
Cc1ccc2c(n1)sc1c(-c3ccc(Br)cc3)c(C#N)c(N)nc12	0	29	61*	13	27	43*
CCN(CC)CCCNC(=O)c1cc2c(Cl)nc3ccccc3c2s1	-2	20	-2	6	-2	.
Cc1ccc(Cn2c(C(C)Nc3nc(-c4ccc(F)cc4)cs3)nc3cc(Cl)c(Cl)cc32)cc1 (configuration not stated)	2	20	35*	12	4	30*
CN1CCN(C(c2ccccc2)c2ccccc2)CC1	-1	5	3	-4	11	.
COCCNC(=S)N/N=C(\C)c1ccc(OC)cc1	-2	15	0	9	6	.
O=C(CP(=O)(c1ccccc1)c1ccccc1)N/N=C/c1cc(Br)cc(Br)c1O	1	21	0	40	18	.
CCOC(=O)c1c(NC(=O)Cc2cccs2)sc(C(=O)NC2CCCCC2)c1C	10	28	55*	-16	-22	43*
Cc1ccc(Cn2cnc3sc4c(c3c2=O)CCC4)c(C)c1	2	-20	31*	-9	2	6
CC(C)OC(=O)c1sc2nc(-c3ccccc3)ccc2c1N	-1	34	-1	19	-1	.
CC(Oc1cc2oc(=O)c3c(c2cc1Cl)CCCC3)C(=O)NCCN1CCOCC1 (configuration not stated)	0	8	0	5	15	.
CCc1cc2c(N=Nc3c(O)[nH]c4ccccc34)ncnc2s1	16	1	35*	-40	6	4
O=C(Nc1ccon1)c1cc2c(s1)CCCC2	3	9	-3	26	22	.
O=c1c2ccccc2nc(COc2ccccc2)n1/N=C/c1ccc(O)c(O)c1	3	12	32*	20	28	24
C=CCn1c(SCC(=O)Nc2cccc(S(N)(=O)=O)c2)nnc1C1CCCCC1	-2	1	0	13	8	.
C=CCn1c(=NC(=O)c2ccc(S(=O)(=O)N3CCc4ccccc4C3)cc2)sc2cc(S(N)(=O)=O)ccc21	3	21	-2	16	19	.
COc1ccc(-c2cc(C(=O)Nc3cc(OC)cc(C(=O)Nc4cccc(C(F)(F)F)c4)c3)[nH]n2)cc1	29	7	37*	7	-1	18
CCS(=O)(=O)c1ncc(Cl)c(C(=O)Nc2ccc(C)cc2)n1	12	-24	-10	46	-6	.
